Compounds with a hit are over-represented: about 2.7% of the library has one in this group of screens.
HTRA1 inhibitor: HTRA1 (human) protease inhibition | recombinant HTRA1, FP-rhodamine activity-based probe, fluorescence polarization | inhibition, % at 5.96 µM | 340,000 tested, 0.5% active | AID 504803; in the data active = inhibition above about 36%;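 note: 0% = enzyme with DMSO and 100% = wells lacking enzyme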
PRMT1 inh: blocks human protein arginine methyltransferase 1. Q99873. recombinant PRMT1, activity-based probe fluorescence polarization. inhibition, % at 2.79 µM. 370,000 tested, 1.3% active;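 active = inhibition above about 21% made by adding two undisclosed values, limit read from the data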
TCR CD3 inh: blocks the human TCR-CD3 interaction; TAMRA-labeled TCR probe fluorescence, biochemical; inhibition, % at 9.4 µM; 360,000 tested, 0.37% active; in the data active = inhibition above about 19%;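 note: recombinant mutant TCR 2C K166C tagged with TAMRA read by polarization; 0% = receptor in buffer alone and 100% = receptor with positive control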
SIAE primary: blocks human sialic acid acetylesterase; SIAE FP-Rh probe binding, fluorescence polarization; AID 1053197; 370,000 tested, 0.69% active; Q9HAT2; inhibition, % at 9.66 µM;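 active = inhibition above a cutoff: mean of compounds within the control limits plus 3 SD of those, cut at about 17% in these data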;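 note: 0% = plate median of compound wells and 100% = probe without SIAE protein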
mABHD4 FP: ABHD4 (mouse) inhibition, primary FP screen | Q8VD66 | purified mABHD4, FP-Rh probe fluorescence polarization | inhibition, % at 8.92 µM | 370,000 tested, 0.54% active;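 active = inhibition exceeding the mean over every tested compound plus 3 SD, cut at about 30% in these data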;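 note: 0% = plate median of compound wells and 100% = S159A mutant with DMSO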
Target sequence (Q8VD66 whole entry, looked up): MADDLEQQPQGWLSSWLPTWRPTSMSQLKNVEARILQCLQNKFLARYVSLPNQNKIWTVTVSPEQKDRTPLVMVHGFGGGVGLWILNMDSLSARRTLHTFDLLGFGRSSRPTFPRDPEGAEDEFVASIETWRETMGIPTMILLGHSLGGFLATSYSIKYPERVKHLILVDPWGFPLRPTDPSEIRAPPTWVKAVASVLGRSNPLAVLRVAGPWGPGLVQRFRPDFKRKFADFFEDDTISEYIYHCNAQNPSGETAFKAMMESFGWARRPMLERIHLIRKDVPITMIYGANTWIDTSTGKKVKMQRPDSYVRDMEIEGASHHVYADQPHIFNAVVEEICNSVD
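Assay system: wild-type mouse ABHD4 protein; compound: single nominal dose of 8.92 µM, 0.89% DMSO final; schedule: 45 min + 60 min at 25 °C; measured by: FP readout, ex 525 nm / em 598 nm; evaluation: % inhibition of FP-Rh probe binding versus controls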
PRMT1 confirm: PRMT1 (human) inhibition, FP confirmation | AID 687036 | 3,300 tested, 42% active | inhibition, % at 2.79 µM | recombinant His-PRMT1, activity-based probe fluorescence polarization | shares compounds with PRMT1 inh;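 active = mean inhibition across replicates above the hit cutoff derived for the earlier primary screen, cut at about 22% in these data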
Active calls of the source: *; · = not tested or not shown.

SMILES	HTRA1 inhibitor	PRMT1 inh	TCR CD3 inh	SIAE primary	mABHD4 FP	PRMT1 confirm
Cc1c(Cl)cccc1NC(=O)Cn1cccc1	-2	3	-1	0	3	·
S=c1[nH]nc(-c2ccco2)n1/N=C/C(Cl)=C/c1ccccc1	-12	26*	-8	-4	15	20
O=C(C=Cc1ccccc1)c1ccc([N+](=O)[O-])cc1	-10	-1	4	2	5	·
COc1cc2c(cc1OC)C(c1ccc(N(C)C)cc1)NCC2 (stereo not given)	-1	-1	-3	5	4	·
O=C(/C=C/c1ccco1)Nc1cccc(S(=O)(=O)N2CCOCC2)c1	-5	-1	-2	6	5	·
O=C(Nc1ccccc1)c1nnsc1S(=O)c1ccc(Cl)cc1 (stereo not given)	-29	81*	6	0	0	88*
CCCC(=O)N(c1ccc2oc(=O)sc2c1)S(=O)(=O)c1cccs1	29	85*	2	-33	-19	37*
Nc1ccccc1SC(CC(=O)c1ccccc1)c1ccc([N+](=O)[O-])cc1 (stereo not given)	-17	83*	1	6	23	61*
S=c1[nH]nc(-c2c[nH]c3ccccc23)o1	-4	9	9	3	0	·
COc1ccc(CN2CCC(CNC(=O)Nc3ccc(C)c(F)c3)CC2)cc1	·	-2	·	-5	4	·
O=C1OC(c2ccc(Cl)cc2)=N/C1=C\C=C\c1ccco1	4	39*	2	5	25	3
CCCCCCN1CCN(C2CN(Cc3ccccc3)S(=O)(=O)C2)CC1 (stereo not given)	·	2	1	1	4	·
CN(NC(=S)Nc1ccc(OC(F)F)cc1)C(=S)Nc1ccc(OC(F)F)cc1	5	44*	-1	2	-20	-2
CC(C)(C)c1ccc(S(=O)(=O)N2CCCC(C(=O)N3CCN(Cc4ccccc4)CC3)C2)cc1 (stereo not given)	·	-3	·	3	-3	·
Cc1c(C(=O)OCC(C)C)[nH]c2c1C(=O)CC(c1ccco1)C2 (stereo not given)	-17	31*	0	-3	23	9
COC(OC)c1nc(SCC(=O)Nc2cccc(Cl)c2)ncc1C(=O)O	5	27*	0	12	1	3
O=C(Nc1cccc(C(=O)O)c1)/C(=C\c1ccc(F)cc1)NC(=O)c1ccco1	4	1	-7	-3	-5	·
CCOC(=O)C1=C(N)n2c(s/c(=C\c3ccco3)c2=O)=C(C(=O)OC(C)C)C1c1ccco1 (stereo not given)	7	43*	-11	-3	15	6
COc1ccc(N2CCN(C(=O)c3cc(N4C(=O)C5C6CCC(C6)C5C4=O)ccc3Cl)CC2)cc1 (stereo not given)	4	36*	-2	-3	-4	-1
Cc1nc(C)c(C(=O)N2CCCC(C(=O)c3cc(F)ccc3F)C2)s1 (stereo not given)	0	-1	4	0	2	·
COc1ccc(N2C(=O)CC(SCC(=O)O)C2=O)cc1 (stereo not given)	-7	25*	1	-4	1	11
Cc1cccc(C=Nc2ccc3c(c2)oc2ccccc23)c1O	6	-1	5	5	4	·
O=C(NN=Cc1ccccc1O)C(=O)Nc1ccc(F)cc1	·	-2	2	-2	12	·
COc1ccc(/C=N/Nc2nc(-c3ccc(C)cc3)c(NC(C)=O)s2)cc1OC	3	1	0	1	5	·
COc1ccc(-c2nnc(SCC(=O)NN=C(C)c3cccc4ccccc34)n2-c2ccccc2)cc1	·	-2	·	8	-9	·
SMILES	HTRA1 inhibitor	PRMT1 inh	TCR CD3 inh	SIAE primary	mABHD4 FP	PRMT1 confirm
CCCC(=O)N1CCC(NS(=O)(=O)c2ccc3c(c2)CCN3C(C)=O)CC1	·	6	·	1	-6	·
CC(C)OC(=O)c1cc2c(ccn2C)n1CC(=O)N(Cc1ccccc1)c1ccc(F)cc1	-24	25*	-2	13	7	5
CC(O)(c1cccnc1)c1nc(-c2ccc(F)c(Cl)c2)cs1 (stereo not given)	·	1	8	1	-7	·
COc1cc(/C=C/C(=O)O)cc(S(=O)(=O)Nc2ccc3nc(C)sc3c2)c1OC	4	25*	5	7	16	28*
C/C(=N/NC(=O)CN1CCN(Cc2ccccc2Cl)CC1)c1cccc(O)c1	·	2	·	3	7	·
S=C(SCc1nc(-c2ccc(Cl)cc2)no1)N1CCSCC1	·	0	-7	5	9	·
O=c1cc(N2CCN(c3cccc(Cl)c3Cl)CC2)[nH]c(=O)n1C1CCCCC1	·	-3	·	-2	2	·
O=C1CCCC2=C1C(c1ccc(Br)cc1)c1c([nH]c(=S)[nH]c1=O)N2 (stereo not given)	-4	49*	0	-13	1	38*
Cc1ccc(S(=O)(=O)CCC(=O)c2cccc([N+](=O)[O-])c2)cc1	14	83*	4	3	8	91*
O=C(CSc1nc2c(sc3ccccc32)c(=O)n1CCO)NCc1ccco1	0	10	0	-9	3	·
CCC(C(=O)Nc1c(C)cccc1C)n1c(-c2ccc(=O)[nH]c2)nc2ccccc21 (stereo not given)	·	2	-6	9	3	·
Cc1nc2ccc(NC(=O)c3c(Cl)cccc3Cl)cc2c(=O)[nH]1	·	0	·	3	1	·
CCOc1cc(/C=C2\SC(=S)N(C(C(=O)O)c3ccccc3)C2=O)ccc1O (stereo not given)	-173	25*	-74	-143	-181	-3
CN(C)c1ccc(N2C(=O)CC(Nc3ccc(N4CCOCC4)cc3)C2=O)cc1 (stereo not given)	6	6	-7	11	21	·
Oc1ccc(CNc2ccccc2Cl)c2cccnc12	·	56*	·	5	19	65*
Cc1ccc2sc(C)[n+](CCO)c2c1	5	58*	6	-3	-2	33*
COC(=O)c1ccccc1NC(=S)NC(=O)COc1ccccc1Cl	-20	0	-1	2	-16	·
C=CCN1CCc2nc(N)sc2CC1	15	61*	12	3	6	11
Cc1ccc(CN(Cc2ccccc2)C(=S)NCC(=O)NCc2cccnc2)o1	8	33*	-1	-5	3	3
N#Cc1ccc(CN(Nc2ccccc2)c2ccccc2)cc1	-11	-2	-3	-5	-11	·
CSc1ccc(/C=C/C(=O)c2ccc(NC(=O)C(C)C)cc2)cc1	-73	1	12	-33	-44	·
Oc1ccc(N2CCN(CC(O)c3ccccc3)CC2)cc1 (stereo not given)	7	28*	-2	13	17	6
CCN(CC(=O)N1CCCC1)S(=O)(=O)c1cc(C)ccc1OC	-2	-4	4	7	0	·
O=C(CSc1nccn(-c2cccc(F)c2)c1=O)Nc1ccc(Cl)cc1F	-4	75*	4	-5	-6	69*

Source: PubChem (The Scripps Research Institute Molecular Screening Center)
